Experiments:
[1] = target: Metabotropic glutamate receptor 5 (Rattus norvegicus, UniProt P31424); assay: Displacement of [3H]MPEP from mGluR5 in rat brain; format: tissue-based
Summary of the method: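 Competition binding on rat brain homogenate mGlu5 against [3H]MPEP at 1.0 nM. Run by the NIMH Psychoactive Drug Screening Program. Ki derived from triplicate determinations, n = 6 for some ligands. Values cited from earlier work were not measured here.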

D(4) dopamine receptor = D(4) dopamine receptor (Homo sapiens, UniProt P21917); assay: Binding affinity to dopamine D4 receptor
[2] = target: Muscarinic acetylcholine receptor M2 (Homo sapiens, UniProt P08172); assay: Binding affinity to muscarinic M2 receptor
D(3) dopamine receptor = D(3) dopamine receptor (Homo sapiens, UniProt P35462); assay: Binding affinity to dopamine D3 receptor
[3] = target: 5-hydroxytryptamine receptor 2A (Homo sapiens, UniProt P28223); assay: Binding affinity to 5HT2A receptor
[4] = target: Beta-3 adrenergic receptor (Homo sapiens, UniProt P13945); assay: Binding affinity to adrenergic beta3 receptor
D(1B) dopamine receptor = D(1B) dopamine receptor (Homo sapiens, UniProt P21918); assay: Binding affinity to dopamine D5 receptor
[5] = target: 5-hydroxytryptamine receptor 5A (Homo sapiens, UniProt P47898); assay: Binding affinity to 5HT5A receptor
[6] = target: Alpha-1B adrenergic receptor (Homo sapiens, UniProt P35368); assay: Binding affinity to adrenergic Alpha-1B receptor
[7] = target: Muscarinic acetylcholine receptor M4 (Homo sapiens, UniProt P08173); assay: Binding affinity to muscarinic M4 receptor
[8] = target: Metabotropic glutamate receptor 2 (Homo sapiens, UniProt Q14416); assay: Binding affinity to mGluR2 receptor
[9] = target: Beta-2 adrenergic receptor (Homo sapiens, UniProt P07550); assay: Binding affinity to adrenergic beta2 receptor
[10] = target: Alpha-1A adrenergic receptor (Homo sapiens, UniProt P35348); assay: Binding affinity to adrenergic alpha1A receptor
[11] = target: Metabotropic glutamate receptor 1 (Homo sapiens, UniProt Q13255); assay: Binding affinity to mGluR1 receptor
D(2) dopamine receptor = D(2) dopamine receptor (Homo sapiens, UniProt P14416); assay: Binding affinity to dopamine D2 receptor
[12] = target: Alpha-2B adrenergic receptor (Homo sapiens, UniProt P18089); assay: Binding affinity to adrenergic alpha2B receptor
[13] = target: Sodium-dependent serotonin transporter (Homo sapiens, UniProt P31645); assay: Binding affinity to SERT receptor
[14] = target: Delta-type opioid receptor (Homo sapiens, UniProt P41143); assay: Binding affinity to DOR
Histamine H3 receptor = Histamine H3 receptor (Homo sapiens, UniProt Q9Y5N1); assay: Binding affinity to histamine H3 receptor
[15] = target: 5-hydroxytryptamine receptor 2C (Homo sapiens, UniProt P28335); assay: Binding affinity to 5HT2C receptor
[16] = target: Alpha-2A adrenergic receptor (Homo sapiens, UniProt P08913); assay: Binding affinity to adrenergic alpha2A receptor
[17] = target: Muscarinic acetylcholine receptor M5 (Homo sapiens, UniProt P08912); assay: Binding affinity to muscarinic M5 receptor
D(1A) dopamine receptor = D(1A) dopamine receptor (Homo sapiens, UniProt P21728); assay: Binding affinity to dopamine D1 receptor
[18] = target: Sodium-dependent noradrenaline transporter (Homo sapiens, UniProt P23975); assay: Binding affinity to NET
[19] = target: Kappa-type opioid receptor (Homo sapiens, UniProt P41145); assay: Binding affinity to KOR
Histamine H1 receptor = Histamine H1 receptor (Homo sapiens, UniProt P35367); assay: Binding affinity to histamine H1 receptor
[20] = target: 5-hydroxytryptamine receptor 1A (Homo sapiens, UniProt P08908); assay: Binding affinity to 5HT1A receptor
Mu-type opioid receptor = Mu-type opioid receptor (Homo sapiens, UniProt P35372); assay: Binding affinity to MOR
[21] = Binding affinity to benzodiazepine receptor in rat brain; format: tissue-based
[22] = target: Alpha-2C adrenergic receptor (Homo sapiens, UniProt P18825); assay: Binding affinity to adrenergic Alpha-2C receptor
Histamine H4 receptor = Histamine H4 receptor (Homo sapiens, UniProt Q9H3N8); assay: Binding affinity to histamine H4 receptor
[23] = target: 5-hydroxytryptamine receptor 1D (Homo sapiens, UniProt P28221); assay: Binding affinity to 5HT1D receptor
[24] = target: Alpha-1D adrenergic receptor (Homo sapiens, UniProt P25100); assay: Binding affinity to adrenergic Alpha-1D receptor
[25] = target: Muscarinic acetylcholine receptor M3 (Homo sapiens, UniProt P20309); assay: Binding affinity to muscarinic M3 receptor
Histamine H2 receptor = Histamine H2 receptor (Homo sapiens, UniProt P25021); assay: Binding affinity to histamine H2 receptor
[26] = target: Beta-1 adrenergic receptor (Homo sapiens, UniProt P08588); assay: Binding affinity to adrenergic beta1 receptor
[27] = target: 5-hydroxytryptamine receptor 6 (Homo sapiens, UniProt P50406); assay: Binding affinity to 5HT6 receptor
[28] = target: Metabotropic glutamate receptor 4 (Homo sapiens, UniProt Q14833); assay: Binding affinity to mGluR4 receptor
[29] = target: Metabotropic glutamate receptor 8 (Homo sapiens, UniProt O00222); assay: Binding affinity to mGluR8 receptor
[30] = Binding affinity to sigma 2 receptor
[31] = target: Sodium-dependent dopamine transporter (Homo sapiens, UniProt Q01959); assay: Binding affinity to DAT
[32] = Binding affinity to GABAA receptor
[33] = target: 5-hydroxytryptamine receptor 7 (Homo sapiens, UniProt P34969); assay: Binding affinity to 5HT7 receptor
[34] = target: 5-hydroxytryptamine receptor 2B (Homo sapiens, UniProt P41595); assay: Binding affinity to 5HT2B receptor
[35] = Binding affinity to NMDA receptor PCP binding site
[36] = target: Muscarinic acetylcholine receptor M1 (Homo sapiens, UniProt P11229); assay: Binding affinity to muscarinic M1 receptor
[37] = target: 5-hydroxytryptamine receptor 1B (Homo sapiens, UniProt P28222); assay: Binding affinity to 5HT1B receptor
[38] = target: 5-hydroxytryptamine receptor 1E (Homo sapiens, UniProt P28566); assay: Binding affinity to 5HT1E receptor
[39] = target: 5-hydroxytryptamine receptor 3A (Homo sapiens, UniProt P46098); assay: Binding affinity to 5HT3 receptor
[40] = target: Metabotropic glutamate receptor 6 (Homo sapiens, UniProt O15303); assay: Binding affinity to mGluR6 receptor
[41] = target: Sigma non-opioid intracellular receptor 1 (Homo sapiens, UniProt Q99720); assay: Binding affinity to sigma 1 receptor
Sequence of Sigma non-opioid intracellular receptor 1 (Q99720 whole entry): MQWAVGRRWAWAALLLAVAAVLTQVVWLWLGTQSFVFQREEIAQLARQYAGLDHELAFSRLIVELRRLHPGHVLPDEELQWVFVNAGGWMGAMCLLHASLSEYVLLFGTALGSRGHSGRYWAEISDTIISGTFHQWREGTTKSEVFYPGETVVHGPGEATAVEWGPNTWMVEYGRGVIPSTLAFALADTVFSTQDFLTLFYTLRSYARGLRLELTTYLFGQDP

Sequence of Metabotropic glutamate receptor 5 (P31424 whole entry): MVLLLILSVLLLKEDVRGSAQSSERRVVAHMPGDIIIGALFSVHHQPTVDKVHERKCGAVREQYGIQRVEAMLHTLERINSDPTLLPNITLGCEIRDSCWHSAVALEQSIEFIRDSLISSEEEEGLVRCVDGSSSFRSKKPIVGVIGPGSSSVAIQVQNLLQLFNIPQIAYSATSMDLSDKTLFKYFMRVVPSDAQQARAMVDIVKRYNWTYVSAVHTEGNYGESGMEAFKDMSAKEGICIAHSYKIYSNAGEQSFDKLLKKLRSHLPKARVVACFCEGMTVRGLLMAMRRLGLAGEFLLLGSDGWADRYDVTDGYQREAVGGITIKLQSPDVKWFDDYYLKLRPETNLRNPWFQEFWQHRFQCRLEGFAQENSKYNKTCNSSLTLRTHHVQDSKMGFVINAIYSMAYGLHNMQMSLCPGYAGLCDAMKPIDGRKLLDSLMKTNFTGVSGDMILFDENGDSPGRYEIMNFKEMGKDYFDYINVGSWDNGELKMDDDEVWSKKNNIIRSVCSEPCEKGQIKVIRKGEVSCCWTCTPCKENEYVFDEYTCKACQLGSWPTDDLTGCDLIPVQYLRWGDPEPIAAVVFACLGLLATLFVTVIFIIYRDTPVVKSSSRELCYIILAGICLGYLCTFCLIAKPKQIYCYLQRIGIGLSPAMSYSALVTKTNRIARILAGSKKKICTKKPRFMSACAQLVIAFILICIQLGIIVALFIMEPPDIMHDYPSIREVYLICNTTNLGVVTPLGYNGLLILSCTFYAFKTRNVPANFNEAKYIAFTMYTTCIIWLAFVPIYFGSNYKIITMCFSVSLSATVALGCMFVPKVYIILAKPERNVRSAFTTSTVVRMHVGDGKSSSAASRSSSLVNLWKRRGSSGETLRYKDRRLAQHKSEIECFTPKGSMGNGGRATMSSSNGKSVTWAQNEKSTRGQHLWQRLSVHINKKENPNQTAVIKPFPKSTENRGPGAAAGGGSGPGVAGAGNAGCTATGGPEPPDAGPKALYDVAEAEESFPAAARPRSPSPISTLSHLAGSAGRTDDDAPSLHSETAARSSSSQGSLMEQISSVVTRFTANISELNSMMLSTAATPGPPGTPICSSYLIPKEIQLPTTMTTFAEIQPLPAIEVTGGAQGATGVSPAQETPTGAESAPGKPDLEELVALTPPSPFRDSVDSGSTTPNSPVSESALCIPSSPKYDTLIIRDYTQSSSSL
Sequence of Alpha-1D adrenergic receptor (P25100 whole entry): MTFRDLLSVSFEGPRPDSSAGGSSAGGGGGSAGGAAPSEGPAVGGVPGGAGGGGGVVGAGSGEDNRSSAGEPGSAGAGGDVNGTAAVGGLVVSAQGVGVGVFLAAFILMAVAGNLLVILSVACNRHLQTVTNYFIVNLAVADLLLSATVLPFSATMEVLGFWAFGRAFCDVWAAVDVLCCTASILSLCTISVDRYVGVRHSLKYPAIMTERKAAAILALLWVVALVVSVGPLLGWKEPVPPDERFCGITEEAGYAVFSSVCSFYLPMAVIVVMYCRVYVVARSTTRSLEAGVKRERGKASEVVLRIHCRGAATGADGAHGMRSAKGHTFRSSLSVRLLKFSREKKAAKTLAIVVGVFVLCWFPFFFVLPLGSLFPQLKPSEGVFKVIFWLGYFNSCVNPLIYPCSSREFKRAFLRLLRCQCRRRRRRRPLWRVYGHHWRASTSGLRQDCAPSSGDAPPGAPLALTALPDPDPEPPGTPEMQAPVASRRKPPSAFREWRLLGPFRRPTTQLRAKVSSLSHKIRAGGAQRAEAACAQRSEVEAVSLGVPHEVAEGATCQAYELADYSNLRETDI
Sequence of Sodium-dependent dopamine transporter (Q01959 whole entry): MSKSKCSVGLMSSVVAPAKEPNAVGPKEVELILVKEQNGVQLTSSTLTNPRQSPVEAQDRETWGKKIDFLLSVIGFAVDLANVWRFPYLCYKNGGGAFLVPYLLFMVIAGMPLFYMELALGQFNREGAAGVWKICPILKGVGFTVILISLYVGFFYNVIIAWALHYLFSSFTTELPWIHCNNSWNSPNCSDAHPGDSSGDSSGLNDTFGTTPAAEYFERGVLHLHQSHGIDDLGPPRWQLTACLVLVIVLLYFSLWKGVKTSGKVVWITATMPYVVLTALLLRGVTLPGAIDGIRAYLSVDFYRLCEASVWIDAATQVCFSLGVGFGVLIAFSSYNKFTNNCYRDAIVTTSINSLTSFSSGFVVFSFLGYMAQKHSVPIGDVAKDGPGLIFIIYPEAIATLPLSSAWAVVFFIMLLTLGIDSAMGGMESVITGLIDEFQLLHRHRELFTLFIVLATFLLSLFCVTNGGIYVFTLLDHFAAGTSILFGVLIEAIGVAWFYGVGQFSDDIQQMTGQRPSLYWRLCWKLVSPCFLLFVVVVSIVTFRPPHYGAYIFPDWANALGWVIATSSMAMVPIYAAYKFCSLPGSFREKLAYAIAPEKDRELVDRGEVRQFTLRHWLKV
Sequence of Histamine H1 receptor (P35367 whole entry): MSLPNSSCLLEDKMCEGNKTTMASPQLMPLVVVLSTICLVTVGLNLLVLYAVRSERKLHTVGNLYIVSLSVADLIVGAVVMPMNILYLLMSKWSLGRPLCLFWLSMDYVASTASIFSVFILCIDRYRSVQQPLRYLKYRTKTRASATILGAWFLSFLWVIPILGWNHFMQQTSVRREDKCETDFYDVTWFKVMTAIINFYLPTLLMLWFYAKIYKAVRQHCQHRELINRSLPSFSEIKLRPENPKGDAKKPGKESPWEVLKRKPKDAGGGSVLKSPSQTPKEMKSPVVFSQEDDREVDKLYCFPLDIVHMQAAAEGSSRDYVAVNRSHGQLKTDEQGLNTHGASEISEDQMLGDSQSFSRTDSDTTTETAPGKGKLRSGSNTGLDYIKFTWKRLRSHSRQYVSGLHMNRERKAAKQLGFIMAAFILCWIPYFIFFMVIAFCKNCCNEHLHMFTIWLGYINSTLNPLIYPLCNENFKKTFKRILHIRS
Sequence of Metabotropic glutamate receptor 8 (O00222 whole entry): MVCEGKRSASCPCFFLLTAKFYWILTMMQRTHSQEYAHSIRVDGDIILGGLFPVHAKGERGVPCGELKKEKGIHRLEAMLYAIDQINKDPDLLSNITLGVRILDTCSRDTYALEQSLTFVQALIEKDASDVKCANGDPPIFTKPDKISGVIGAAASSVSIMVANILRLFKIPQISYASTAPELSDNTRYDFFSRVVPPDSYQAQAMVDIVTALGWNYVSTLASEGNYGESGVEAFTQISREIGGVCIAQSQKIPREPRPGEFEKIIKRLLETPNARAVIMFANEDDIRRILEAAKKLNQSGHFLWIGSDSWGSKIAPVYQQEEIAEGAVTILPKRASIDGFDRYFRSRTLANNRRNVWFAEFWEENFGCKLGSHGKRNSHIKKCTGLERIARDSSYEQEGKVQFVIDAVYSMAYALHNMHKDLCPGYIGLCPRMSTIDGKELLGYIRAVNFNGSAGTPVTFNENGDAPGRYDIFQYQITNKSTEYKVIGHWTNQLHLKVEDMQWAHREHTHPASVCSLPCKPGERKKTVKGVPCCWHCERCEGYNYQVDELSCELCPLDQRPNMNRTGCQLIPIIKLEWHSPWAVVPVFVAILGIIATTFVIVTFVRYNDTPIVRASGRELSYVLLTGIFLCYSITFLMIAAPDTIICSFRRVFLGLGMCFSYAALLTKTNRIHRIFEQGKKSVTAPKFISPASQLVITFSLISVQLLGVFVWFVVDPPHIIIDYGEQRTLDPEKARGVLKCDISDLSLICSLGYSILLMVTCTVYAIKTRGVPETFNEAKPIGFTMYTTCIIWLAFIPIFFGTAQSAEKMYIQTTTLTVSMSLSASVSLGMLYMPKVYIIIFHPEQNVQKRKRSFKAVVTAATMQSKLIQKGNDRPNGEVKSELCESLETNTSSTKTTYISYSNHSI
Sequence of Muscarinic acetylcholine receptor M4 (P08173 whole entry): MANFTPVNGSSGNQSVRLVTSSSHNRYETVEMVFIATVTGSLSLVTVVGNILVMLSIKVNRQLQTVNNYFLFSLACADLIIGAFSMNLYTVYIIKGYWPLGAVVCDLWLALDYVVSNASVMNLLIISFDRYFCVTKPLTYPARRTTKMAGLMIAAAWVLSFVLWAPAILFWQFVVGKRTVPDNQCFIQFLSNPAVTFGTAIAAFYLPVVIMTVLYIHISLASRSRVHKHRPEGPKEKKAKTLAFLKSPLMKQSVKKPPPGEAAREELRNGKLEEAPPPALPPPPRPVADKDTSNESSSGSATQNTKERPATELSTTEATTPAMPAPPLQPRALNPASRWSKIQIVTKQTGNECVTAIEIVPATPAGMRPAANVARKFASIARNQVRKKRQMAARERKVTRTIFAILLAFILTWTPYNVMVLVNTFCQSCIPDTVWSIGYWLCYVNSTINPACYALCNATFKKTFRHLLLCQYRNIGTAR
Sequence of Alpha-1B adrenergic receptor (P35368 whole entry): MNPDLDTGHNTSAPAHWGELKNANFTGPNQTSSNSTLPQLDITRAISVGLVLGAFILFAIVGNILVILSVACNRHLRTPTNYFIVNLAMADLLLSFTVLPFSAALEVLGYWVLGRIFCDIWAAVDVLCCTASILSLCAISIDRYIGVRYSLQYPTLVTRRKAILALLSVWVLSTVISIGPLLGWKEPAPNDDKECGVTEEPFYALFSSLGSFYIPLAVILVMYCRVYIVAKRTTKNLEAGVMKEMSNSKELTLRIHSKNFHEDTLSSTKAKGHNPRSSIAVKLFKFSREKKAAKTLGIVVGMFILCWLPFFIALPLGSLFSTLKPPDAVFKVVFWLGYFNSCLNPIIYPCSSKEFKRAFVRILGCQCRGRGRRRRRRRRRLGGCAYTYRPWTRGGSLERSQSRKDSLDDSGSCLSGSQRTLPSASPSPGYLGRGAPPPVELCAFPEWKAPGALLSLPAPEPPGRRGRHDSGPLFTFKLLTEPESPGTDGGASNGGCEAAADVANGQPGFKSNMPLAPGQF

SMILES: COc1cccc(C#Cc2csc(F)n2)c1
- Ki [1]: 22.7 nM

SMILES: N#Cc1cccc(C#Cc2csc(N)n2)c1
- Ki [1]: 0.9 nM

SMILES: N#Cc1cc(F)cc(C#Cc2csc(N)n2)c1
- Ki [1]: 0.25 nM

SMILES: N#CCc1cccc(C#Cc2csc(N)n2)c1
- Ki [1]: 5.9 nM

SMILES: COc1cccc(C#Cc2csc(N)n2)c1
- Ki [1]: 18.6 nM

SMILES: N#Cc1cccc(C#Cc2csc(Cl)n2)c1
- Ki [1]: 0.27 nM

SMILES: N#Cc1cc(F)cc(C#Cc2csc(Cl)n2)c1
- Ki [1]: 0.4 nM

SMILES: N#CCc1cccc(C#Cc2csc(Cl)n2)c1
- Ki [1]: 3.1 nM

SMILES: COc1cccc(C#Cc2csc(Cl)n2)c1
- Ki [1]: 8.1 nM

SMILES: N#Cc1cccc(C#Cc2csc(Br)n2)c1
- Ki [1]: 3.7 nM

SMILES: N#Cc1cc(F)cc(C#Cc2csc(Br)n2)c1
- Ki [1]: 0.95 nM

SMILES: N#CCc1cccc(C#Cc2csc(Br)n2)c1
- Ki [1]: 3.3 nM

SMILES: COc1cccc(C#Cc2csc(Br)n2)c1
- Ki [1]: 22.3 nM

SMILES: N#Cc1cccc(C#Cc2csc(I)n2)c1
- Ki [1]: 4.2 nM

SMILES: N#Cc1cc(F)cc(C#Cc2csc(I)n2)c1
- Ki [1]: 1.3 nM

SMILES: N#CCc1cccc(C#Cc2csc(I)n2)c1
- Ki [1]: 23.3 nM

SMILES: COc1cccc(C#Cc2csc(I)n2)c1
- Ki [1]: 133 nM

SMILES: N#Cc1cccc(C#Cc2csc(F)n2)c1
- Ki [1]: 1.6 nM

SMILES: N#Cc1cc(F)cc(C#Cc2csc(F)n2)c1
- Ki (D(4) dopamine receptor): > 10 µM
- Ki [2]: > 10 µM
- Ki (D(3) dopamine receptor): > 10 µM
- Ki [1]: 0.28 nM
- Ki [3]: > 10 µM
- Ki [4]: > 10 µM
- Ki (D(1B) dopamine receptor): > 10 µM
- Ki [5]: > 10 µM
- Ki [6]: > 10 µM
- Ki [7]: > 10 µM
- Ki [8]: > 10 µM
- Ki [9]: > 10 µM
- Ki [10]: > 10 µM
- Ki [11]: > 10 µM
- Ki (D(2) dopamine receptor): > 10 µM
- Ki [12]: > 10 µM
- Ki [13]: > 10 µM
- Ki [14]: > 10 µM
- Ki (Histamine H3 receptor): > 10 µM
- Ki [15]: > 10 µM
- Ki [16]: > 10 µM
- Ki [17]: > 10 µM
- Ki (D(1A) dopamine receptor): > 10 µM
- Ki [18]: > 10 µM
- Ki [19]: > 10 µM
- Ki (Histamine H1 receptor): > 10 µM
- Ki [20]: > 10 µM
- Ki (Mu-type opioid receptor): > 10 µM
- Ki [21]: > 10 µM
- Ki [22]: > 10 µM
- Ki (Histamine H4 receptor): > 10 µM
- Ki [23]: > 10 µM
- Ki [24]: > 10 µM
- Ki [25]: > 10 µM
- Ki (Histamine H2 receptor): > 10 µM
- Ki [26]: > 10 µM
- Ki [27]: > 10 µM
- Ki [28]: > 10 µM
- Ki [29]: > 10 µM
- Ki [30]: > 10 µM
- Ki [31]: > 10 µM
- Ki [32]: > 10 µM
- Ki [33]: > 10 µM
- Ki [34]: > 10 µM
- Ki [35]: > 10 µM
- Ki [36]: > 10 µM
- Ki [37]: > 10 µM
- Ki [38]: > 10 µM
- Ki [39]: > 10 µM
- Ki [40]: > 10 µM
- Ki [41]: > 10 µM

SMILES: N#CCc1cccc(C#Cc2csc(F)n2)c1
- Ki [1]: 3.9 nM

SMILES: Fc1nc(C#Cc2ccccc2)cs1
- Ki [1]: 122 nM

SMILES: N#Cc1cc(F)cc(C#Cc2csc(CF)n2)c1
- Ki [1]: 0.036 nM

SMILES: Cc1nc(C#Cc2cc(F)cc(C#N)c2)cs1
- Ki [1]: 0.08 nM

Reference: ChEMBL document CHEMBL1671821, “Syntheses of 2-amino and 2-halothiazole derivatives as high-affinity metabotropic glutamate receptor subtype 5 ligands and potential radioligands for in vivo imaging” (J Med Chem, 2011)
